19 molecules from PubChem BioAssay can be followed below.

Assay [1] is described as follows: reduced viability of SK-BR-3 breast cancer cells – cell-based, 24 h, human, pilot screen (AID 572;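 active = viability at or below 10% of carrier control in both of two separate runs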;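 note: compound exposure lasted between 18 and 24 h rather than exactly 24 h; 100% = carrier-treated control wells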). To be noted: SK-BR-3 viability, CellTiter-Glo luminescence, at 10 µM, stronger effect = lower value. On the technique in general: ATP-based viability assays read luminescence as a measure of living cells.
Assay [2] is described as follows: HUVEC growth inhibition – cell-based, human, primary screen (AID 575;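 active = viability at or below 30% in both replicate assays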;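 note: 100% = median of untreated cell wells with 0.1% DMSO on each plate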). The settings on record: HUVEC proliferation, CellTiter-Glo luminescence, 72 h; at 10 µM; stronger effect = lower value. The method in brief:
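system = HUVEC primary cells | amount = 1250 cells/well | buffer or medium = supplemented EBM, 2% fetal bovine serum | dosing = single-point 10 µM, DMSO 0.1% final | times = 72 h compound incubation | detection = CTG luminescence | read-out = % viability relative to median vehicle-well signal on each plate | control set = vehicle and MePR control wells | format = collagen-coated 384-well format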

Assay [3] can be described thus: H69AR cell proliferation blockers – human, duplicate replicates, primary screen (AID 580;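 active = viability at or under a set limit in both replicates, limit being median viability minus 3 SD, cut at about 48% in these data, passing the limit was not always enough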;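 note: 100% = mean luminescence of untreated wells and 0% = no signal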). The settings on record: H69AR lung tumor cells viability, ATP luminescence, 72 h; at 10 µM; stronger effect = lower value.
Assay [4] can be described thus: MRP1 drug-resistance reversers in H69AR cells – cell-based, doxorubicin co-treatment, pilot screen (AID 601). To be noted: CellTiter-Glo, 72 h, at 10 µM; for differential viability (reversal): stronger effect = higher value.
Assay [5] is described as follows: yeast transport mutant growth inhibition pilot in 384-well plates, post-Golgi transport modulator project (AID 636; in the data active = inhibition above about 31%). To be noted: absorbance 615 nm, about 18 h, stronger effect = higher value.
Assay [6] is described as follows: growth suppression of yeast trafficking mutant, preliminary HTS, modulators of trafficking downstream of Golgi apparatus project, 1536-format plate, OD 615 nm (AID 637; in the data active = inhibition above about 30%). The settings on record: yeast transport mutant growth, absorbance 615 nm, 18 h; stronger effect = higher value.
Setting [7] is: H69AR cells + 2 uM doxorubicin, measured here: viability with 2 uM doxorubicin, stronger effect = lower value.
[8] abbreviates: H69AR cells, compound alone cytotoxicity.

Activity calls are given as the source filed them.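 Rule for the calls, unless noted: active = viability loss from added drug above about 55%, and viability with drug at most 40%, in both replicates (limit read from the data, passing the limit was not always enough); inconclusive = both conditions met in only one replicate; inactive = neither replicate meets both conditions.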

What is called viability is a read-out of living cells in per cent, often relative to untreated cells. As a reminder, the inhibition is the change of the read-out against control, counted positive when it falls. Take `CN1CCN(c2nc3c(c(=O)n(C)c(=O)n3C)n2Cc2cccc3ccccc23)CC1`: the viability is 129% (inactive) in assay [1]; 77.5% (inactive) in assay [2]; 84% (inactive) in assay [3]; 57.4% in assay [4] (setting [7]); 84% in assay [4] (setting [8]). Besides, the differential viability (reversal) in assay [4] (H69AR cells + 2 uM doxorubicin) is 26.6% (inactive). For the same molecule, the inhibition was 0% (inactive) in assay [5] and 0.16% (inactive) in assay [6].

In the case of `Cc1c(NC(=O)c2nn(C)c(=O)c3ccccc23)c(=O)n(-c2ccccc2)n1C`, the viability in assay [1] is 94% (inactive); in assay [2], 108% (inactive); in assay [3], 97.9% (inactive); in assay [4] (setting [7]), 89.1%; in assay [4] (setting [8]) it was 97.9%. The differential viability (reversal) in assay [4] (H69AR cells + 2 uM doxorubicin) was 8.84% (inactive). For the same molecule, the results for the inhibition in assay [5] and in assay [6] were -1.92% (inactive) and -8.06% (inactive), respectively.

As to `CCN(CC)CCNC(=O)c1cc(Cl)c(N)cc1OC`, the viability in assay [1] was 89% (inactive); in assay [2] it was 85.9% (inactive); in assay [3] it was 93.8% (inactive); in assay [4] (setting [7]), 102%; in assay [4] (setting [8]), 93.8%. Further, the differential viability (reversal) in assay [4] (H69AR cells + 2 uM doxorubicin) is -8.38% (inactive). Also, the inhibition was -3.25% (inactive) in assay [5] and -2.5% (inactive) in assay [6].

On to `CCOC(=O)c1cccc(NC(=O)CSc2nnc(-c3cccnc3)n2C)c1`, for which the viability was 99% (inactive) in assay [1]; 107% (inactive) in assay [2]; 98.3% (inactive) in assay [3]; 92.7% in assay [4] (setting [7]); 98.3% in assay [4] (setting [8]). The differential viability (reversal) in assay [4] (H69AR cells + 2 uM doxorubicin) was 5.64% (inactive). In addition, the inhibition in assay [5] is -3.38% (inactive); in assay [6] it was -0.73% (inactive).

For `COc1cc(C2N=C(c3ccccc3)NO2)cc(Br)c1O` (configuration not stated), the viability in assay [1] is 90% (inactive); in assay [2], 87.5% (inactive); in assay [3], 84.8% (inactive); in assay [4] (setting [7]) it was 89%; in assay [4] (setting [8]), 84.8%. The differential viability (reversal) in assay [4] (H69AR cells + 2 uM doxorubicin) is -4.25% (inactive). In addition, the values for the inhibition in assay [5] and in assay [6] were -3.12% (inactive) and -10% (inactive), respectively.

`C/C=C(\CS(=O)(=O)c1ccccc1)S(=O)(=O)c1ccccc1`: the viability was 110% (inactive) in assay [1]; 85.1% (inactive) in assay [2]; 6.84% (active) in assay [3]; 7.22% in assay [4] (setting [7]); 6.84% in assay [4] (setting [8]). The differential viability (reversal) in assay [4] (H69AR cells + 2 uM doxorubicin) was -0.38% (inactive). In addition, the inhibition is -0.91% (inactive) in assay [5] and -4.26% (inactive) in assay [6].

Take `O=C(NCC1CCCO1)c1cc(-c2ccncc2)nc2ccc(S(=O)(=O)N3CCOCC3)cc12` (configuration not stated): the viability in assay [1] is 106% (inactive); in assay [2], 111% (inactive); in assay [3], 95.8% (inactive); in assay [4] (setting [7]) it was 87%; in assay [4] (setting [8]) it was 95.8%. Besides, the differential viability (reversal) in assay [4] (H69AR cells + 2 uM doxorubicin) was 8.86% (inactive). In addition, the inhibition was -7.87% (inactive) in assay [5] and 4.18% (inactive) in assay [6].

On to `CCOC(=O)C1CN(S(=O)(=O)c2ccc(C)cc2)CCN1S(=O)(=O)c1ccc(C)cc1` (configuration not stated), for which the viability was 100% (inactive) in assay [1]; 101% (inactive) in assay [2]; 84.5% (inactive) in assay [3]; 101% in assay [4] (setting [7]); 84.5% in assay [4] (setting [8]). The differential viability (reversal) in assay [4] (H69AR cells + 2 uM doxorubicin) was -16.3% (inactive). Also, the inhibition is -2.6% (inactive) in assay [5] and -1.8% (inactive) in assay [6].

For the molecule `CCCCOc1ccc(S(=O)(=O)n2c(C)nc3ccccc32)cc1`, the viability in assay [1] was 138% (inactive); in assay [2], 53.2% (inactive); in assay [3] it was 87.1% (inactive); in assay [4] (setting [7]), 94.8%; in assay [4] (setting [8]), 87.1%. In addition, the differential viability (reversal) in assay [4] (H69AR cells + 2 uM doxorubicin) is -7.77% (inactive). Moreover, the inhibition was -3.38% (inactive) in assay [5] and 1.33% (inactive) in assay [6].

In the case of `COc1cc(-c2nc(S(=O)(=O)c3ccc(C)cc3)c(N(C)C)o2)cc(OC)c1OC`, the viability in assay [1] was 71% (inactive); in assay [2], 93.2% (inactive); in assay [3], 87.9% (inactive); in assay [4] (setting [7]) it was 86.3%; in assay [4] (setting [8]), 87.9%. Also, in assay [4] (H69AR cells + 2 uM doxorubicin), the differential viability (reversal) was 1.51% (inactive). For the same molecule, the results for the inhibition in assay [5] and in assay [6] were -8.4% (inactive) and -1.09% (inactive), respectively.

With `CCOC(=O)N1CCN(C(=O)c2cn(CC)c3cc(N4CCN(C)CC4)c(F)cc3c2=O)CC1`, the viability in assay [1] is 100% (inactive); in assay [2], 101% (inactive); in assay [3] it was 104% (inactive); in assay [4] (setting [7]), 103%; in assay [4] (setting [8]) it was 104%. Further, the differential viability (reversal) in assay [4] (H69AR cells + 2 uM doxorubicin) is 1.33% (inactive). The results for the inhibition in assay [5] and in assay [6] were -7.26% (inactive) and 7.74% (inactive), respectively.

For the molecule `Cc1cccc(NC(=O)CC2CCC2)c1`, the viability in assay [1] was 87% (inactive); in assay [2], 102% (inactive); in assay [3], 99.8% (inactive); in assay [4] (setting [7]), 103%; in assay [4] (setting [8]) it was 99.8%. In assay [4] (H69AR cells + 2 uM doxorubicin), the differential viability (reversal) was -2.9% (inactive). In addition, the values for the inhibition in assay [5] and in assay [6] were -5.75% (inactive) and 4.55% (inactive), respectively.

With `COc1ccc(-n2nc3cc(C)c(N)c(Br)c3n2)cc1`, the viability in assay [1] is 74% (inactive); in assay [2], 85.6% (inactive); in assay [3], 65.5% (inactive); in assay [4] (setting [7]) it was 98.9%; in assay [4] (setting [8]), 65.5%. Besides, the differential viability (reversal) in assay [4] (H69AR cells + 2 uM doxorubicin) is -33.4% (inactive). The inhibition in assay [5] was -6.3% (inactive); in assay [6], -1.45% (inactive).

On to `Cc1cccc(NC(=O)CSc2nnc(-c3ccccc3C)o2)c1`, for which the viability is 87% (inactive) in assay [1]; 107% (inactive) in assay [2]; 75.4% (inactive) in assay [3]; 72% in assay [4] (setting [7]); 75.4% in assay [4] (setting [8]). In addition, the differential viability (reversal) in assay [4] (H69AR cells + 2 uM doxorubicin) is 3.35% (inactive). Also, the values for the inhibition in assay [5] and in assay [6] were -5.95% (inactive) and -7.27% (inactive), respectively.

Regarding `COC(=O)c1ccccc1NC(=O)COc1ccc(S(=O)(=O)N2CCCC2)cc1C`, the viability in assay [1] is 90% (inactive); in assay [2] it was 87.1% (inactive); in assay [3] it was 74.4% (inactive); in assay [4] (setting [7]), 66.4%; in assay [4] (setting [8]), 74.4%. For the same molecule, the differential viability (reversal) in assay [4] (H69AR cells + 2 uM doxorubicin) is 8.04% (inactive). Moreover, the figures for the inhibition in assay [5] and in assay [6] were -3.03% (inactive) and 3.83% (inactive), respectively.

As to `CCc1nnc(NC(=O)CSc2nnc3ncccn23)s1`, the viability in assay [1] was 91% (inactive); in assay [2] it was 108% (inactive); in assay [3], 95.5% (inactive); in assay [4] (setting [7]) it was 98.7%; in assay [4] (setting [8]), 95.5%. For the same molecule, the differential viability (reversal) in assay [4] (H69AR cells + 2 uM doxorubicin) is -3.16% (inactive). For the same molecule, the inhibition was -5.07% (inactive) in assay [5] and 3.27% (inactive) in assay [6].

Take `Cc1occc1-c1nnc(SCC(=O)N2CCOCC2)n1Cc1ccco1`: the viability in assay [1] was 106% (inactive); in assay [2], 114% (inactive); in assay [3], 101% (inactive); in assay [4] (setting [7]) it was 103%; in assay [4] (setting [8]), 101%. Moreover, the differential viability (reversal) in assay [4] (H69AR cells + 2 uM doxorubicin) was -2.24% (inactive). Also, the results for the inhibition in assay [5] and in assay [6] were -2.93% (inactive) and 5.09% (inactive), respectively.

Consider `Cc1nc2ccc(F)cc2cc1C(=O)NCC1CCCO1` (configuration not stated), for which the viability in assay [1] was 89% (inactive); in assay [2] it was 90.3% (inactive); in assay [3], 85.2% (inactive); in assay [4] (setting [7]), 97.3%; in assay [4] (setting [8]), 85.2%. For the same molecule, in assay [4] (H69AR cells + 2 uM doxorubicin), the differential viability (reversal) is -12.1% (inactive). The inhibition is -8.9% (inactive) in assay [5] and 3.27% (inactive) in assay [6].

Turning to `CCCCN1C[C@H](O)[C@@H](O)[C@H](O)[C@H]1CO`, the viability is 123% (inactive) in assay [1]; 88.9% (inactive) in assay [2]; 96.5% (inactive) in assay [3]; 100% in assay [4] (setting [7]); 96.5% in assay [4] (setting [8]). In addition, in assay [4] (H69AR cells + 2 uM doxorubicin), the differential viability (reversal) is -3.9% (inactive). Moreover, the inhibition in assay [5] is 1.82% (inactive); in assay [6] it was 27% (inactive).
